{"source": "paper PMC5933005", "about": "(Dalton Transactions (Cambridge, England : 2003), 2018)", "key": {"[1]": {"conditions": "15 min after oral administration; cited from earlier work"}, "[2]": {"conditions": "whole human blood in vitro; cited from earlier work"}, "[3]": {"assay": "Biotransformation / kinetic inertness in whole human blood by RP-ICP-MS", "assay_type": "in vitro ADME", "conditions": "37 °C; for stability of parent compound in whole human blood: 24 h incubation; for platinum(II) metabolites detected in whole human blood: after 24 h incubation", "summary_of_the_method": "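Fresh human blood spiked with test compound was extracted in one of two ways: ice-cold acetonitrile with vortexing, sonication and centrifugation, or 0.1% formic acid, dry-ice freeze/sonication thaw, then 25% TCA precipitation. Supernatants were 0.45 μm filtered, diluted 1:5 in 50 mM ammonium formate (pH 6.0) and held at 4 °C. Species were separated by C18 RP-ICP-MS in triplicate, with a platinum(IV) reference QC for normalisation. Half-life came from a first-order fit.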"}, "[4]": {"tested_on": "SW480 (colon carcinoma) cells", "conditions": "2 h exposure; cited from earlier work"}, "[5]": {"tested_on": "murine colon cancer model CT-26", "conditions": "i.p. and p.o. administration; cited from earlier work"}, "[6]": {"assay_type": "in vitro ADME, human", "conditions": "for proportion of platinum found in blood cells: after 2 h, ~10 μM in whole human blood, 37 °C", "summary_of_the_method": "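Fresh heparinised human whole blood was spiked from a 1 mM aqueous stock to a final ~10 μM and incubated at 37 °C for 0, 0.5, 1, 2 and 24 h. It was centrifuged for 10 min at 2000 rcf in a 4 °C rotor. Plasma and cell fractions were microwave-digested in 25% nitric acid at 200 °C, and Pt was measured by ICP-MS. Values were normalised to haematocrit (47%) and fraction density, and the rate constant came from an exponential fit.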"}, "[7]": {"tested_on": "leukemia L1210 mouse model", "conditions": "cited from earlier work"}, "[8]": {"conditions": "kinetic model, exponential kinetics, whole human blood"}}, "note": "Where two headings read alike, the source gives them in different places."}
{"compound": "CC(=O)[O][Pt]([NH2])([Cl])([Cl])([NH]C1CCCCC1)[O]C(C)=O", "note": "[satraplatin]", "values": [{"measurement": "detection of parent compound in patient's plasma ultrafiltrate", "setting": "[1]", "value": "could not be detected any more"}, {"measurement": "number of platinum-containing species in patient's plasma ultrafiltrate", "setting": "[1]", "value": "seven"}, {"measurement": "half-life for the disappearance of the parent compound", "setting": "[2]", "value": 6.3, "unit": "min"}]}
{"compound": "O=C1[O][Pt]2([OH])([OH])([NH]C3CCCCC3[NH]2)[O]C1=O", "note": "[Complex 1, (OC-6-33)-dihydroxido(1R,2R-diaminocyclohexane)oxalatoplatinum(IV)]", "values": [{"measurement": "stability of parent compound in whole human blood", "setting": "[3]; 10 μM, RP-ICP-MS", "value": "remain stable over 24 hours"}]}
{"compound": "CC(=O)[O][Pt]1([NH2])([NH2])([O]C(C)=O)[O]C(=O)C2(CCC2)C(=O)[O]1", "note": "[Complex 3, (OC-6-33)-diacetatodiammine(1,1-cyclobutanedicarboxylato)-platinum(IV)]", "values": [{"measurement": "stability of parent compound in whole human blood", "setting": "[3]; 10 μM, RP-ICP-MS", "value": "remain stable over 24 hours"}]}
{"compound": "CC[NH][Pt]([Cl])([Cl])([NH]CC)([O]C(=O)CCC(=O)OCC)[O]C(=O)CCC(=O)OCC", "note": "[Complex 4, (OC-6-33)-dichloridobis((4-ethoxy)-4-oxobutanoato)bis(ethylamine)platinum(IV)]", "values": [{"measurement": "stability of parent compound in whole human blood", "setting": "[3]; 10 μM, RP-ICP-MS", "value": "could not be detected any more after 24 hours"}, {"measurement": "platinum(II) metabolites detected in whole human blood", "setting": "[3]; 10 μM, RP-ICP-MS", "value": "no notable amounts of hydrophilic platinum(II)-metabolites were detected"}, {"measurement": "half-life in blood", "setting": "[3]; first-order kinetic model, whole human blood", "value": "45.4 ± 3.3", "unit": "min"}, {"measurement": "platinum accumulation in SW480 cells", "setting": "[4]", "value": "high platinum accumulation"}, {"measurement": "anticancer activity in CT-26 model", "setting": "[5]", "value": "showed anticancer activity"}, {"measurement": "proportion of platinum found in blood cells", "setting": "[6]", "value": "around 60%"}, {"measurement": "proportion of platinum found in blood cells", "setting": "[6]; listed as Compound 4", "value": 60, "unit": "%"}, {"measurement": "drug-related platinum inside blood cells in equilibrium", "setting": "[6]; [8]", "value": "59.7 ± 0.9", "unit": "%"}, {"measurement": "first-order rate constant of accumulation in blood cells", "setting": "[6]; [8]", "value": "1.2 ± 0.1", "unit": "h⁻¹"}, {"measurement": "proportion of platinum in red blood cells", "setting": "[6]; time point 0, ~10 μM in whole human blood", "value": 30, "unit": "%"}, {"measurement": "efficacy in L1210 model", "setting": "[7]", "value": "efficacy"}]}
{"compound": "(OC-6-33)-diacetato(1R,2R-diaminocyclohexane)oxalatoplatinum(IV) [Complex 2]", "values": [{"measurement": "platinum(II) metabolites detected in whole human blood", "setting": "[3]; 10 μM, RP-ICP-MS", "value": "a significant amount of oxaliplatin could be detected"}, {"measurement": "species observed in whole human blood", "setting": "[3]; over 6 hours incubation, 10 μM, RP-ICP-MS", "value": "only the intact complex was observed"}]}
